Data reported in ChEMBL document CHEMBL4402525, “Potential Tools for Eradicating HIV Reservoirs in the Brain: Development of Trojan Horse Prodrugs for the Inhibition of P-Glycoprotein with Anti-HIV-1 Activity” (J Med Chem, 2020).
The source made the active and inactive calls. The calls are words filed in the database; no cut-off is given here.

Key:
[1] = system: Human immunodeficiency virus 1; test: Antiviral activity against HIV1 LAI infected in human 12D7 cells overexpressing p-gp assessed as reduction in P24 level at 0.08 to 1.25 uM incubated for 3 days followed by replacement of fresh medium containing compound and measured after 3 days by ELISA; format: functional, organism-based; settings: M:B_Lai
Method in brief: (§1)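 12D7 CD4+ T cells in log phase, resuspended at 1 million/mL, infected 4 h with 500 TCID50 HIV-1 LAI, washed three times, plated at 75 000 cells/mL; compound added at 0.05% DMSO in RPMI 1640 with 10% FBS, L-glutamine and penicillin/streptomycin; medium with same compound level renewed day 3; day-6 supernatant p24 (gag) quantified by ELISA; duplicate runs.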

[2] = system: Human immunodeficiency virus 1; test: Antiviral activity against HIV1 LAI infected in human 12D7 cells overexpressing p-gp assessed as reduction in P24 level at 1:1 ratio of test compound to abacavir incubated for 3 days followed by followed by replacement of fresh medium containing compound and measured after 3 days by ELISA; format: functional, organism-based; settings: M:B_Lai; method in brief: as §1
[3] = target: T1, P-gp (ABCB1) (Homo sapiens, UniProt P08183); test: Inhibition of P-gp in human 12D7-MDR cells up to 500 uM using calcein-AM as substrate after 30 mins by flow cytometric analysis relative to control; settings: probe calcein-AM
T1 sequence (P08183 whole entry): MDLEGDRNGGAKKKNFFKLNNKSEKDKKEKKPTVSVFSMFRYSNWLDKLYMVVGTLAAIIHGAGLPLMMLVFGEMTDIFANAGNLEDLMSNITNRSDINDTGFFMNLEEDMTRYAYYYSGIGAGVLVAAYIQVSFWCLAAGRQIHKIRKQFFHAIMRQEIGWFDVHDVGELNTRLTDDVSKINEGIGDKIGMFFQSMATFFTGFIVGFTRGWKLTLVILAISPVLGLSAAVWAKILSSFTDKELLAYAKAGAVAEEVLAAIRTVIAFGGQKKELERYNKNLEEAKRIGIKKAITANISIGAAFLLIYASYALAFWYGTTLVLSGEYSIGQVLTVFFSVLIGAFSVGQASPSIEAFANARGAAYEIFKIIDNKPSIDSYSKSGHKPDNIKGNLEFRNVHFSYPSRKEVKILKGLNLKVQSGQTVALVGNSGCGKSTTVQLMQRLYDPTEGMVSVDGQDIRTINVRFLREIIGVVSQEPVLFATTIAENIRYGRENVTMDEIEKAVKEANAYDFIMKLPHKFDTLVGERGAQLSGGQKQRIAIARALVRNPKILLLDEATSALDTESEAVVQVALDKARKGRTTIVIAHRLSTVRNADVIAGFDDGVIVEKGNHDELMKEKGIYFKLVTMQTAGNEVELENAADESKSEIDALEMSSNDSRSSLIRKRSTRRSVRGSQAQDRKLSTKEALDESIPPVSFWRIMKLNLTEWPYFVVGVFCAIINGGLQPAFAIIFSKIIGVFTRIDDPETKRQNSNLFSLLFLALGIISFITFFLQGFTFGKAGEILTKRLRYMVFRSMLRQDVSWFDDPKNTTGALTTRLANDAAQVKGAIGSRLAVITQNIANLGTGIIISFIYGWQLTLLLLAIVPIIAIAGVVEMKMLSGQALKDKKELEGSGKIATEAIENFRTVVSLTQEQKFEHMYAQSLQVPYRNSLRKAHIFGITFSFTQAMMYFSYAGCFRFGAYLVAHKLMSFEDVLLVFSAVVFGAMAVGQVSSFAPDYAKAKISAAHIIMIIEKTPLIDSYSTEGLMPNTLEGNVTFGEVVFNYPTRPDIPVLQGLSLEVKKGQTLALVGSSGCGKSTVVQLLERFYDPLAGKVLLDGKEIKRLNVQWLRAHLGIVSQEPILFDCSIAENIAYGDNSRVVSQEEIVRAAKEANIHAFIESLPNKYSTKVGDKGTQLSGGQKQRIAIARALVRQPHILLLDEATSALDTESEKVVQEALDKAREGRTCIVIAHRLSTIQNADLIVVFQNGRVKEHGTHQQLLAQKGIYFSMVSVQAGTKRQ

[4] = target: T1, P-gp (ABCB1); test: Inhibition of P-gp in human 12D7-MDR cells up to 500 uM using NBD-Aba as substrate after 30 mins by flow cytometric analysis relative to control; settings: probe NBD-Aba
[5] = Produrg conversion in pH 7.4 PBS/30% methanol assessed as DTT-mediated nelfinavir formation by measuring half life at 4 uM in presence of 250 mM DTT by UPLC-MS analysis; format: ADME; settings: buffer, pH 7.4, 4 µM
Method in brief: (§2)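 Heterodimer at 4 μM was incubated at 37 °C with 250 mM DTT or 10 mM GSH. The solvent was degassed 30% methanol/PBS (pH ~ 7.4) containing 5 μM quinine as internal standard. Reductant-triggered release of the monomeric drugs was followed over time and given as t1/2.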

[6] = Produrg conversion in pH 7.4 PBS/30% methanol assessed as DTT-mediated abacavir formation by measuring half life at 4 uM in presence of 250 mM DTT by UPLC-MS analysis; format: ADME; settings: buffer, pH 7.4, 4 µM; method in brief: as §2
[7] = Stability of compound in PBS after 1 week by UPLC-MS analysis; format: physicochemical; settings: read-out: Stability
[8] = Produrg conversion in pH 7.4 PBS/30% methanol assessed as GSH-mediated abacavir formation by measuring half life at 4 uM in presence of 10 mM GSH by UPLC-MS analysis; format: ADME; settings: pH 7.4, 4 µM; method in brief: as §2
[9] = Stability of compound in RPMI medium at 100 uM after 1 week by UPLC-MS analysis; format: physicochemical; settings: read-out: Stability
Method in brief: (§3)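 Heterodimer at 100 μM was held at 37 °C in 12D7 cell medium with 1% DMSO. The medium was RPMI 1640 with penicillin/streptomycin, 5 mM L-glutamine and 10% FBS. Every 24 h an aliquot was quenched 1:1 with ice-cold acetonitrile containing 1.0 mM 4-methoxybenzyl alcohol, then centrifuged. Supernatant was run on C8 RP-HPLC (0.05% TFA, 15–75% acetonitrile over 30 min, UV 254 nm), in duplicate.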

[10] = Produrg conversion in pH 7.4 PBS/30% methanol assessed as GSH-mediated nelfinavir formation by measuring half life at 4 uM in presence of 10 mM GSH by UPLC-MS analysis; format: ADME; settings: pH 7.4, 4 µM; method in brief: as §2
[11] = Produrg conversion in pH 7.4 PBS/30% methanol assessed as DTT-mediated darunavir formation by measuring half life at 4 uM in presence of 250 mM DTT by UPLC-MS analysis; format: ADME; settings: buffer, pH 7.4, 4 µM; method in brief: as §2
[12] = Stability of compound in PBS after 3 days by UPLC-MS analysis; format: physicochemical; settings: read-out: Stability
[13] = Stability of compound in RPMI medium at 100 uM after 3 days by UPLC-MS analysis; format: physicochemical; settings: read-out: Stability; method in brief: as §3
[14] = Produrg conversion in pH 7.4 PBS/30% methanol assessed as GSH-mediated darunavir formation by measuring half life at 4 uM in presence of 10 mM GSH by UPLC-MS analysis; format: ADME; settings: pH 7.4, 4 µM; method in brief: as §2

SMILES | Activity [1] | Activity [2] | t1/2 [6] | t1/2 [8] | further results
CC(C)CN(C[C@@H](O)[C@H](Cc1ccccc1)NC(=O)O[C@H]1CO[C@H]2OCC[C@H]21)S(=O)(=O)c1ccc(N)cc1 | Active | Active | – | – | –
Nc1nc(NC2CC2)c2ncn([C@H]3C=C[C@@H](CO)C3)c2n1 [ABACAVIR] | Active | – | – | – | inhibition at 0.5 h [3]: < 10%; inhibition at 0.5 h [4]: < 10%
Cc1c(O)cccc1C(=O)N[C@@H](CSc1ccccc1)[C@H](O)CN1C[C@H]2CCCC[C@H]2C[C@H]1C(=O)NC(C)(C)C | Active | Active | – | – | –
Cc1c(OC(=O)CCCSSCCCC(=O)OC[C@@H]2C=C[C@H](n3cnc4c(NC5CC5)nc(N)nc43)C2)cccc1C(=O)N[C@@H](CSc1ccccc1)[C@H](O)CN1C[C@H]2CCCC[C@H]2C[C@H]1C(=O)NC(C)(C)C | Active | – | 31.8 h | 29.4 h | t1/2 [5]: 1.2 h; remaining at 168 h [7]: > 95%; remaining at 168 h, 100 µM [9]: > 95%; t1/2 [10]: 10.3 h
CC(C)CN(C[C@@H](OC(=O)CCCSSCCCC(=O)OC[C@@H]1C=C[C@H](n2cnc3c(NC4CC4)nc(N)nc32)C1)[C@H](Cc1ccccc1)NC(=O)O[C@H]1CO[C@H]2OCC[C@H]21)S(=O)(=O)c1ccc(N)cc1 | Active | – | 34.5 h | 21.6 h | t1/2 [11]: 21.3 h; remaining at 72 h [12]: > 95%; remaining at 72 h, 100 µM [13]: > 95%; t1/2 [14]: 36.3 h
